In ChEMBL document CHEMBL1782029, “Synthesis and biological evaluation of N-substituted benzo[c]phenanthrolines and benzo[c]phenanthrolinones as antiproliferative agents” (Eur J Med Chem, 2011):
The source made the active and inactive calls. The calls are words filed in the database; no cut-off is given here.

Tests used:
[1] = molecular target: DNA topoisomerase 2-alpha (Homo sapiens) (UniProt P11388); settings: 50 uM
[2] = molecular target: DNA topoisomerase 2-alpha (Homo sapiens) (UniProt P11388); settings: 50 uM; remark: listed apart in the source
HT-29 [3] = experiment: Cytotoxicity against human HT-29 cells after 72 hrs by MTS assay; type: functional, cell-based; settings: HT-29, 72 h
[4] = molecular target: T1, DNA topoisomerase 1 (Homo sapiens) (UniProt P11387); experiment: Inhibition of camptothecin-induced poisoning effect of human topoisomerase 1 assessed as suppression of CPT-induced 117 bp DNA cleavage by SDS-PAGE analysis
T1 sequence (whole entry): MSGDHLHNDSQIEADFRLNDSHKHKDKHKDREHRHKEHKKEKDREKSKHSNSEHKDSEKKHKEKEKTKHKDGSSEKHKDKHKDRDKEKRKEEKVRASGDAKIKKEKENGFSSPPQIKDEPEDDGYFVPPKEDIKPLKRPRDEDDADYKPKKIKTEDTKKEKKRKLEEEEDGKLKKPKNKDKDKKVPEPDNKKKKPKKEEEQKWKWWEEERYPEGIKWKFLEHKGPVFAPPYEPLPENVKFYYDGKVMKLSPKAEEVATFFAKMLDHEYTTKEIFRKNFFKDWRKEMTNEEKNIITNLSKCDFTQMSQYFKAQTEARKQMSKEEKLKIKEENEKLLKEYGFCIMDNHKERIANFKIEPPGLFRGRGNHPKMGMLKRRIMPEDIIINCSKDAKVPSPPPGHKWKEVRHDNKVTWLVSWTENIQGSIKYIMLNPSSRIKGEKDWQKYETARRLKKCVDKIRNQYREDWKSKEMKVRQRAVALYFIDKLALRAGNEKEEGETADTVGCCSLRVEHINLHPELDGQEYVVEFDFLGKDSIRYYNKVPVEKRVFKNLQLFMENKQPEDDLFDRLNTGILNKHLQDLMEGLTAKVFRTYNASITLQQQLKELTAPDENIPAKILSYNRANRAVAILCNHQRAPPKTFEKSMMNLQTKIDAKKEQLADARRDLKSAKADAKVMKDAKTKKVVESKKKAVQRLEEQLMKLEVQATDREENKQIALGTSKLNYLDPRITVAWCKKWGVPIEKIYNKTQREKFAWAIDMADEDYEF

Nucleic Acid = experiment: Binding affinity to 265 bp of 3'-end-radio-labelled DNA fragment at 0.5 to 5 uM treated 15 mins before Dnase 1-mediated digestion by footprinting assay; type: nucleic-acid assay
In short: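 DNase I footprinting. It was equilibrated with compound for 15 min at 37 °C, then digested 3 min with DNase I (0.01 unit/ml) in 20 mM NaCl, 2 mM MgCl2, 2 mM MnCl2, pH 7.3. Samples were lyophilised, denatured at 90 °C and run on an 8% denaturing polyacrylamide gel.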

[5] = molecular target: T1, DNA topoisomerase 1 (Homo sapiens); experiment: Inhibition of human recombinant topoisomerase 1 assessed as cleavage of 117-mer DNA fragment at 0.5 to 5 uM using ethidium bromide staining by agarose gel electrophoresis analysis
Calf thymus DNA [6] = experiment: Binding affinity to calf thymus DNA by circular dichroism analysis; type: nucleic-acid assay; settings: Bos taurus
Calf thymus DNA [7] = experiment: Binding affinity to calf thymus DNA at 20 uM by UV-vis spectrophotometry analysis; type: nucleic-acid assay; settings: Bos taurus
[8] = molecular target: T1, DNA topoisomerase 1 (Homo sapiens); experiment: Inhibition of human recombinant topoisomerase 1-mediated relaxation of supercoiled pUC19 DNA assessed as formation of nicked DNA at 1 to 50 uM using ethidium bromide staining by agarose gel electrophoresis
In short: (§1)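 Supercoiled pUC19 plasmid (130 ng) was incubated with 4 units of human recombinant Top1 at 37 °C for 45 min in relaxation buffer (50 mM Tris pH 7.8, 50 mM KCl, 10 mM MgCl2, 1 mM DTT, 1 mM EDTA, 1 mM ATP) with increasing compound concentrations. Products were resolved on 1% agarose at room temperature, 2 h at 120 V, then stained with ethidium bromide and imaged under UV.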

[9] = molecular target: T1, DNA topoisomerase 1 (Homo sapiens); experiment: Inhibition of human recombinant topoisomerase 1 assessed as cleavage of 117-mer DNA fragment at 20 to 50 uM using ethidium bromide staining by agarose gel electrophoresis analysis
[10] = molecular target: DNA topoisomerase 2-alpha (Homo sapiens) (UniProt P11388); experiment: Inhibition of human topoisomerase 2 assessed as formation of nicked form of supercoiled pUC19 DNA at 50 uM after 45 mins using ethidium bromide staining by agarose gel analysis
[11] = molecular target: DNA topoisomerase 2-alpha (Homo sapiens) (UniProt P11388); experiment: Inhibition of human topoisomerase 2 assessed as formation of linear form of supercoiled pUC19 DNA at 50 uM after 45 mins using ethidium bromide staining by agarose gel analysis
[12] = molecular target: T1, DNA topoisomerase 1 (Homo sapiens); experiment: Inhibition of human recombinant topoisomerase 1-mediated relaxation of supercoiled pUC19 DNA assessed as formation of nicked DNA at 0.2 to 10 uM using ethidium bromide staining by agarose gel electrophoresis
In short: as §1

HT-29 [13] = experiment: Cell cycle arrest in human HT-29 cells at G2/M phase at 0.1 to 2.5 uM after 48 hrs using propidium iodide staining by FACS analysis; type: functional, cell-based
In short: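 Exponentially growing HT-29 colon carcinoma cells (300,000 per well) were plated for 24 h, then exposed to 0.1, 1 or 2.5 µM compound for 48 h. Cells were fixed, stained with propidium iodide and analysed by flow cytometry (FACScan).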

[14] = molecular target: T1, DNA topoisomerase 1 (Homo sapiens); experiment: Inhibition of human recombinant topoisomerase 1-mediated relaxation of supercoiled pUC19 DNA assessed as formation of nicked DNA at 0.1 to 5 uM using ethidium bromide staining by agarose gel electrophoresis
In short: as §1

Sequence of DNA topoisomerase 2-alpha (Homo sapiens) (P11388 whole entry): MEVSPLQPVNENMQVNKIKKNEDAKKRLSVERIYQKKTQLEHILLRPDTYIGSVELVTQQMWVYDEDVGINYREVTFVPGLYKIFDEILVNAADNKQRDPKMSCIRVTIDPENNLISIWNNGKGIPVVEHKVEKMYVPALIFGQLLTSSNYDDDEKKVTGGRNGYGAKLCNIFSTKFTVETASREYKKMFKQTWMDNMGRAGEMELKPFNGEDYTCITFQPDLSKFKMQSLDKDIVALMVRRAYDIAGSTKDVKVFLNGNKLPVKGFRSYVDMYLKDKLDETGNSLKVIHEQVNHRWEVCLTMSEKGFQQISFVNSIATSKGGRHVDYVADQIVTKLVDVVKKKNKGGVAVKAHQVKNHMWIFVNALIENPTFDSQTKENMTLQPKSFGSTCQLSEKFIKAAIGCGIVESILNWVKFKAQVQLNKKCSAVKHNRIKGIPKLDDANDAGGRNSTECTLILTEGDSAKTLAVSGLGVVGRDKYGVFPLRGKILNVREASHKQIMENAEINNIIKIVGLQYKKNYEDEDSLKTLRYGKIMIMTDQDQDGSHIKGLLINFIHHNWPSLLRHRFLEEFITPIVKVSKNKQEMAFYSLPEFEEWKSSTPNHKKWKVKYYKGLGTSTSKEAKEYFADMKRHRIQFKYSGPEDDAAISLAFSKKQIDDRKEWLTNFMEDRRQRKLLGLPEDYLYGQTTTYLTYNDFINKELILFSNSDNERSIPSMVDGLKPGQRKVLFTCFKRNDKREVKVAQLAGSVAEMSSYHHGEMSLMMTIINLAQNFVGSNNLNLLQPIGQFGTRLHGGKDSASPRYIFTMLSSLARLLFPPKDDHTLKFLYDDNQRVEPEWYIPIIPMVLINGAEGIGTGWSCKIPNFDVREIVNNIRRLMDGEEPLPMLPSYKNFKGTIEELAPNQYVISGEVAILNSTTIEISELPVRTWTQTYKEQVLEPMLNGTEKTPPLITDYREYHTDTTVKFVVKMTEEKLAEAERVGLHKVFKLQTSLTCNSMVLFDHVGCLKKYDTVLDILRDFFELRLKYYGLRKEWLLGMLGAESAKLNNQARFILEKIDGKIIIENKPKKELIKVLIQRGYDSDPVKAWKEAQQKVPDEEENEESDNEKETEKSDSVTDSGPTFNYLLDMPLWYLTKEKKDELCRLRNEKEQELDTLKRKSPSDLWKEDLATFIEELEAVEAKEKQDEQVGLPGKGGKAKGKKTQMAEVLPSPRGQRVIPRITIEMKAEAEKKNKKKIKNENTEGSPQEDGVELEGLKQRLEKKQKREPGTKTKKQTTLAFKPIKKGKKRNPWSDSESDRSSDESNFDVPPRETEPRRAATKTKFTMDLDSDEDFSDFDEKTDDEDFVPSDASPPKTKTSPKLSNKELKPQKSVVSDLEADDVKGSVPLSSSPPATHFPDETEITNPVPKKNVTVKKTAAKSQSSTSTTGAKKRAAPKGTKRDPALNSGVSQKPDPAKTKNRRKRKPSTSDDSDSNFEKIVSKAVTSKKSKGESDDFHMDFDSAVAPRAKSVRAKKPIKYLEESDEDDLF

Compound | inhibition [1] | inhibition [2] | inhibition (Nucleic Acid) | inhibition [5] | Activity (Calf thymus DNA [6]) | Activity (Calf thymus DNA [7]) | Topoisomerase 1 inhibition (active/inactive) [8] | inhibition [9] | inhibition [10] | inhibition [11] | inhibition [12] | Top1 relaxation inhibition (qualitative call) [14] | IC50 (HT-29 [3]) [nM] | inhibition [4] | Activity (HT-29 [13])
COc1cc([C@@H]2c3cc4c(cc3[C@@H](O[C@@H]3O[C@@H]5CO[C@@H](C)O[C@H]5[C@H](O)[C@H]3O)[C@H]3COC(=O)[C@H]23)OCO4)cc(OC)c1O | Active | Active |  |  |  |  |  |  |  |  |  |  |  |  | 
CCN(CC)CCCNc1nc2c3cccnc3ccc2c2cc3c(cc12)OCO3 |  |  |  |  | Active | Active |  | inactive | inactive | inactive | Active |  | 1830 | Dose-dependent effect | 

Now from value to compound, other results behind:

inhibition [1] | inhibition [2] | inhibition (Nucleic Acid) | inhibition [5] | Activity (Calf thymus DNA [6]) | Activity (Calf thymus DNA [7]) | Topoisomerase 1 inhibition (active/inactive) [8] | inhibition [9] | inhibition [10] | inhibition [11] | inhibition [12] | Top1 relaxation inhibition (qualitative call) [14] | Compound | IC50 (HT-29 [3]) [nM] | inhibition [4] | Activity (HT-29 [13])
 |  | Active | inactive | Active | Active | Active |  |  |  |  |  | CN(C)CCCNc1nc2c3cccnc3ccc2c2cc3c(cc12)OCO3 | 1730 | Dose-dependent effect | 
 |  |  | inactive | Active | Active | Active |  |  |  |  |  | CCN(CC)CCn1c(=O)c2cc(OC)c(OC)cc2c2ccc3cnccc3c21 | 1820 | Dose-dependent effect | 
 |  | Active |  | Active | Active |  | inactive | inactive | inactive | Active | Active | COc1cc2c(NCCN(C)C)nc3c4ccncc4ccc3c2cc1OC | 1020 | Dose-dependent effect | Active
